The text below walks through data of article PMC9260860 (Biochemistry, 2021).

A word on the Ki: it is the dissociation constant of the complex between target and ligand, obtained from inhibition or displacement. One may read the IC50 as the concentration that gives 50% inhibition. One may read the kcat as the number of substrate molecules converted per active site and unit of time at saturation. A word on the Km: it is the concentration of substrate that gives half-maximal velocity. The term kcat/Km denotes the turnover number divided by the Michaelis constant.

Data set [1] has as its target T1, HpMTAN (Helicobacter pylori, UniProt Q9ZMY2).
T1 sequence (Q9ZMY2 1-230): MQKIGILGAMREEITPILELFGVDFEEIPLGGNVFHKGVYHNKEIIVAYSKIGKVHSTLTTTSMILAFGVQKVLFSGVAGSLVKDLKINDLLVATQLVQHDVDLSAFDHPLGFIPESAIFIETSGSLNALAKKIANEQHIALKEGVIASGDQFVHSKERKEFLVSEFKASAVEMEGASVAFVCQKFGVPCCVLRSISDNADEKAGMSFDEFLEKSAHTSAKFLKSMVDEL
The format is biochemical.

The next data set addresses HpAFLDA (Helicobacter pylori, UniProt Q9ZMG8). Kind of data set: HpAFLDA inhibition assay. In kind it is biochemical, H. pylori strain J99.
Data set [2] deals with human adenosine deaminase (HsADA). The conditions noted are these: cited from earlier work.
The next data set concerns H. pylori J99. Kind of data set: Inhibition of H. pylori growth in liquid culture. The format is cell-based, Helicobacter pylori.
The target of a further data set is T2, HpAFLDA (jhp0252) (Helicobacter pylori, UniProt Q9ZMG8).
T2 sequence (Q9ZMG8 1-409): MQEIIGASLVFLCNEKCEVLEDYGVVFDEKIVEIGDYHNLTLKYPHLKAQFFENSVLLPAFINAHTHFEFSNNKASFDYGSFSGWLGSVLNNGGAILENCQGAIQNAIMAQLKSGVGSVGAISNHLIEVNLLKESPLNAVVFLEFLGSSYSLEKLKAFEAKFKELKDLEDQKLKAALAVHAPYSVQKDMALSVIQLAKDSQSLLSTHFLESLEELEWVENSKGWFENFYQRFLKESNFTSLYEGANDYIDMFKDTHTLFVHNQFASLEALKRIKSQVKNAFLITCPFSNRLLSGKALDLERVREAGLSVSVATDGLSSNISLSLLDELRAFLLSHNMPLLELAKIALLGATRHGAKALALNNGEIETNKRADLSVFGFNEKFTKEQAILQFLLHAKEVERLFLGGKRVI
Put plainly: Enzymatic assay for HpAFLDA deaminase activity. The format is biochemical, H. pylori strain J99. The note with it: for fold difference of kcat/Km between AFL and adenosine: HpAFLDA, AFL greater than adenosine.

Data set [3] has as its target T1, HpMTAN. Kind of data set: AFL and FL hydrolysis by HpMTAN. The format is biochemical.
The subject of data set [4] is H. pylori cells. Kind of data set: Metabolism of AFL and FL by live H. pylori cell mixtures. The format is cell-based, Helicobacter pylori. The note with it: ~10^8 cells in PBS pH 7.0. The gist of the method: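 Live cells were taken from overnight cultures and washed twice with PBS. Incubations were started by adding 25 μM AFL or FL to ~10^8 cells in PBS (pH 7.0). Metabolites were extracted with ice-cold acetonitrile/methanol/water (40:40:20) containing 0.1 M formic acid and a deuterated SAM internal standard. Extracts were dried, redissolved in water, and quantified by reversed-phase LC-MS/MS (ESI−, MRM).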

A further data set has as its system H. pylori. Put plainly: Metabolite supplementation of the growth medium, effect on H. pylori cell growth. In kind it is cell-based, Helicobacter pylori.
In data set [5] the test system is Sav2595, Acel0264, Dr0824, Nis0429. The conditions noted are these: four enzymes, 30 °C; cited from earlier work.
Data set [6] deals with H. pylori cells. The format is cell-based, Helicobacter pylori.
Substrate in data set [7]: C[C@H]1O[C@@H](n2cnc3c(N)ncnc32)[C@H](O)[C@@H]1O
Kind of data set: Enzymatic assay for HpAFLDA deaminase activity. The format is biochemical, H. pylori strain J99. The note with it: other: deamination by HpAFLDA, 50 mM HEPES pH 7.0, 25 °C.

Substrate in data set [8]: Nc1ncnc2c1ncn2[C@@H]1O[C@H](CCC(=O)c2cccc(C(=O)O)c2)[C@@H](O)[C@H]1O
Put plainly: Enzymatic assay for HpAFLDA deaminase activity. The format is biochemical, H. pylori strain J99. The note with it: other: deamination by HpAFLDA, 50 mM HEPES pH 7.0, 25 °C.

Substrate in data set [9]: Nc1ncnc2c1ncn2[C@@H]1O[C@H](CO)[C@@H](O)[C@H]1O
Put plainly: Enzymatic assay for HpAFLDA deaminase activity. In kind it is biochemical, H. pylori strain J99. The note with it: other: deamination by HpAFLDA, 50 mM HEPES pH 7.0, 25 °C.

Substrate in data set [10]: Nc1ncnc2c1ncn2[C@@H]1O[C@H](CCC(=O)c2cccc(C(=O)O)c2)[C@@H](O)[C@H]1O
Kind of data set: AFL and FL hydrolysis by HpMTAN. The format is biochemical, Helicobacter pylori. The conditions noted are these: other: hydrolysis by HpMTAN, 50 mM HEPES pH 7.0.

Where [11] appears, read: deamination by HpAFLDA, 50 mM HEPES pH 7.0, 25 °C.

Take 5′-methylthioadenosine [MTA]: the “catalytic efficiency of MTA hydrolysis relative to AFL hydrolysis” value at HpMTAN [1] is above 100 fold.

The molecule `OC[C@H]1O[C@@H](n2cnc3c2N=CNC[C@H]3O)[C@H](O)[C@@H]1O` [(8R)-CF, Coformycin, reference compound] came in with a Ki at HpAFLDA above 10 µM. For the same molecule, in [2], the Ki values result is given as “submicromolar”.

On to `CSC[C@H]1O[C@@H](n2cnc3c2N=CNC[C@H]3O)C[C@@H]1O` [(8R)-MT-2′d-CF, 5′-methylthio-2′-deoxycoformycin], for which the “inhibition of HpAFLDA activity” value on HpAFLDA (even at 10 μM) is “did not inhibit”.

`CSC[C@H]1O[C@@H](n2cnc3c2N=CNC[C@H]3O)[C@H](O)[C@@H]1O` [(8R)-MTCF, 5′-methylthiocoformycin]: the “type of inhibition of HpAFLDA” value at HpAFLDA (second phase of inhibition after reaction for 30 min) was “slow-onset inhibitor”. In addition, the IC50 in the data set on H. pylori J99 (read-out: IC50, H. pylori growth, liquid medium, 72 h, microaerophilic, 37 °C) is 14 ± 1 µM.

Turning to `O[C@@H]1CNC=Nc2c1ncn2[C@H]1C[C@H](O)[C@@H](CSc2ccccc2)O1` [(8R)-PhT-2′d-CF, 5′-phenylthio-2′-deoxycoformycin], the “inhibition of HpAFLDA (in words)” value on HpAFLDA is on record as “showed some inhibition”.

`CCCSC[C@H]1O[C@@H](n2cnc3c2N=CNC[C@H]3O)C[C@@H]1O` [(8R)-PrT-2′d-CF, 5′-propylthio-2′-deoxycoformycin]: on HpAFLDA, the “inhibition of HpAFLDA (in words)” value is “showed some inhibition”.

Consider `Nc1ncnc2c1ncn2[C@@H]1O[C@H](CCC(=O)c2cccc(C(=O)O)c2)[C@@H](O)[C@H]1O` [AFL, 6-Amino-6-deoxyfutalosine], for which, at HpAFLDA (jhp0252), the “fold difference of kcat/Km between AFL and adenosine” value was found to be 26 fold. Further, the kcat on HpAFLDA (jhp0252) (setting [11]) stood at 0.62 s⁻¹. Also, the “hydrolysis by HpMTAN (in words)” value on HpMTAN [3] is on record as “capable of catalyzing only AFL hydrolysis”. In the data set with H. pylori cells [4] (25 μM AFL), the “conversion of the added metabolite by live H. pylori cells” value was “readily converted AFL to FL and adenine”. Moreover, the “effect of supplementation on cell growth” value with H. pylori (200 μM AFL in the growth medium, BTDIA used to stress MK biosynthesis) is given as “did not cause a significant impact on cell growth”. The “catalytic efficiencies for AFL deamination” value in data set [5] is listed as 4.8 × 10^6 to 7.9 × 10^5 M^−1 s^−1.

Consider `CCCCSC[C@H]1CN(Cc2c[nH]c3c(N)ncnc23)C[C@@H]1O` [BTDIA, BuT-DADMe-ImmA], for which, in the data set on H. pylori cells [6] (BTDIA at 14 nM, p < 0.005), the “menaquinone-6 concentrations in lipid extracts” value was “decreased significantly”. Besides, the “cellular DHFL concentrations” value with H. pylori cells [6] (BTDIA at its half-maximal inhibitory concentration (14 nM)) was “Significant decreases”.

`O=C(O)c1cccc(C(=O)CC[C@H]2O[C@@H](n3cnc4c(=O)[nH]cnc43)[C@H](O)[C@@H]2O)c1` [FL, futalosine]: the “reversal of MTCF growth inhibition by supplementation” value in the data set with H. pylori J99 (50 μM FL with 6-100 μM MTCF, 96 h) is “partially reversed the growth inhibition”. The “hydrolysis by HpMTAN (in words)” value on HpMTAN [3] is recorded as “not FL hydrolysis”. The kcat on HpMTAN [3] (hydrolysis by HpMTAN, 50 mM HEPES pH 7.0) is below 1e-05 s⁻¹. Besides, in the data set with H. pylori cells [4] (25 μM FL), the “change of the FL concentration in live H. pylori cells” value is “no significant changes” and the “hypoxanthine formation in live H. pylori cells” value is listed as “no hypoxanthine was formed”. Further, the “effect of supplementation on cell growth” value with H. pylori (FL 1 to 200 μM) is “did not affect cell growth”.

Turning to `Nc1ncnc2c1ncn2[C@@H]1O[C@H](CSCC[C@H](N)C(=O)O)[C@@H](O)[C@H]1O` [SAH, S-adenosylhomocysteine], on HpAFLDA (jhp0252) (setting [11]), the Km turned out to be 220 ± 50 µM and the kcat turned out to be 0.12 ± 0.02 s⁻¹.

For `Nc1ncnc2c1ncn2[C@@H]1O[C@H](CO)[C@@H](O)[C@H]1O` [adenosine], the “fold difference of kcat/Km between AFL and adenosine” value at HpAFLDA (jhp0252) is 26 fold.

B1: HpAFLDA (jhp0252) (Helicobacter pylori J99) (protein)
chain: MQEIIGASLVFLCNEKCEVLEDYGVVFDEKIVEIGDYHNLTLKYPHLKAQFFENSVLLPAFINAHTHFEFSNNKASFDYGSFSGWLGSVLNNGGAILENCQGAIQNAIMAQLKSGVGSVGAISNHLIEVNLLKESPLNAVVFLEFLGSSYSLEKLKAFEAKFKELKDLEDQKLKAALAVHAPYSVQKDMALSVIQLAKDSQSLLSTHFLESLEELEWVENSKGWFENFYQRFLKESNFTSLYEGANDYIDMFKDTHTLFVHNQFASLEALKRIKSQVKNAFLITCPFSNRLLSGKALDLERVREAGLSVSVATDGLSSNISLSLLDELRAFLLSHNMPLLELAKIALLGATRHGAKALALNNGEIETNKRADLSVFGFNEKFTKEQAILQFLLHAKEVERLFLGGKRVI
In the case of B1, in [7], the kcat was found to be 1.6 ± 0.3 s⁻¹ and the kcat/Km came to 12000 M⁻¹ s⁻¹. In addition, in [8], the Km came to 9 ± 1 µM, the kcat stood at 0.62 ± 0.03 s⁻¹ and the kcat/Km was determined as 68000 M⁻¹ s⁻¹. For the same molecule, in data set [9], the Km was 170 ± 40 µM, the kcat came to 0.44 ± 0.06 s⁻¹ and the kcat/Km came to 2600 M⁻¹ s⁻¹.

B2: HpMTAN (Helicobacter pylori J99) (protein)
chain: MQKIGILGAMREEITPILELFGVDFEEIPLGGNVFHKGVYHNKEIIVAYSKIGKVHSTLTTTSMILAFGVQKVLFSGVAGSLVKDLKINDLLVATQLVQHDVDLSAFDHPLGFIPESAIFIETSGSLNALAKKIANEQHIALKEGVIASGDQFVHSKERKEFLVSEFKASAVEMEGASVAFVCQKFGVPCCVLRSISDNADEKAGMSFDEFLEKSAHTSAKFLKSMVDEL
B2: in data set [10], the Km came to 1.6 ± 0.3 µM, the kcat stood at 0.022 ± 0.02 s⁻¹ and the kcat/Km was 14000 M⁻¹ s⁻¹.
